Here are results for 14 compounds from ChEMBL document CHEMBL1126878, “4,5-Dihydro-1-phenyl-1H-2,4-benzodiazepines: novel antiarrhythmic agents” (J Med Chem, 1993).

One data set concerns Canis familiaris. Description: Minimal effective dose that resulted in significant reduction in PVC frequency in conscious dogs by po administration after 24 hours of coronary artery ligation. The data set is classed as functional. To be noted: Canis lupus familiaris, read-out: MED. Put shortly:
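Dogs (8.0–19.1 kg) underwent LAD occlusion under halothane anesthesia with Holter electrodes. 24 h after occlusion, animals with PVCs exceeding 50% of heart rate were dosed orally by gavage with agent in water (n = 4 per group). Holter recorded 1 h before and 12–24 h after dosing.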

The target in data set [1] is Sodium channel protein type 5 subunit alpha (cardiac sodium channel) (Rattus norvegicus, UniProt P15389). Description: in vitro. Particulars: sodium channel from cardiac myocytes, probe [3H]batrachotoxin ([3H]BTX).
Data set [2] has as its system Cavia porcellus. Description: Effective dose in vivo for cardiac refractoriness (ERP) using paced guinea pig model. Type of data set: functional. A digest of the protocol: (§1)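 Guinea pig paced in vivo model. Hemodynamics recorded in normal sinus rhythm; ERP measured during brief pacing at baseline and 10 min after dosing. Bolus of 1 mL/kg via left ventricular catheter for doses <10 mg/kg; higher doses infused over 1 min. Cumulative dosing every 15 min up to the maximally tolerated dose (dP/dt reduced >50%). ED20 (ERP +20 ms) and dP/dt20 (20% drop in LV pressure-rise rate) derived by linear regression of individual dose-response curves.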

Data set [3] concerns Felis catus. Description: Effective refractory period (ERP) after iv administration to anesthetized, acutely infarcted cats at 1 mg/kg. The data set is classed as functional. Put shortly: (§2)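 Anesthetized cats given a slow iv bolus, with single-stage LAD occlusion 10 min later. Stimulating current raised until fibrillation; three baseline sequences about 15 min apart. Pacing repeated every 15 min for 2 h after occlusion, then every 30 min, for 5 h in total. Values are the mean maximum change over 5 h in VFT (mamps) or ERP (ms); cardioversion at 14–50 J.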

Data set [4] relates to Cavia porcellus. Description: In vivo index of cardiac contractility using paced guinea pig model. Type of data set: functional. A digest of the protocol: as §1
Data set [5] has as its system Cavia porcellus. In words: Minimal effective dose that resulted in significant delay in the onset of arrhythmias in guinea pig with iv administration of aconitine hydrochloride. The data set is classed as functional. Particulars: read-out: MED. Put shortly: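 Guinea pigs (n = 6 per dose, parallel groups) received agent or saline iv (1 mL/kg) 10 min before a lethal aconitine hydrochloride challenge (34 μg/kg iv). Times to first PVC, sustained VT and VF (>15 s) were recorded and compared with concurrent controls by one-way ANOVA. MED taken from an ascending semilogarithmic dose escalation as the dose giving significant delay in arrhythmia onset.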

The subject of data set [6] is Felis catus. Description: Ventricular fribrillation threshold (VFT) after iv administration to anesthetized, acutely infarcted cats at 1 mg/kg. Type of data set: functional, Heart. A digest of the protocol: as §2
Data set [7] deals with Felis catus. Description: Effective refractory period (ERP) after iv administration to anesthetized, acutely infarcted cats at x mg/kg. The data set is classed as functional. A digest of the protocol: as §2
The test system of data set [8] is Felis catus. Description: Ventricular fribrillation threshold (VFT) after iv administration to anesthetized, acutely infarcted cats at 0.3 mg/kg. Type of data set: functional, Heart. A digest of the protocol:
as §2

The subject of data set [9] is Felis catus. In words: Ventricular fribrillation threshold (VFT) after iv administration to anesthetized, acutely infarcted cats at 3 mg/kg. Type of data set: functional, Heart. A digest of the protocol: as §2
Data set [10] deals with Felis catus. Description: Effective refractory period (ERP) after iv administration to anesthetized, acutely infarcted cats at 0.3 mg/kg. Type of data set: functional. Put shortly: as §2
For data set [11], the system named is Felis catus. In words: Ventricular fribrillation threshold (VFT) after iv administration to anesthetized, acutely infarcted cats at 5 mg/kg. The data set is classed as functional, Heart. Put shortly: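 Anesthetized cats received a slow iv bolus of test agent, followed 10 min later by single-stage LAD occlusion. Before dosing, VFT was measured three times about 15 min apart as baseline, raising the stimulating current until fibrillation was induced. After occlusion, pacing was repeated every 15 min for 2 h, then every 30 min, to 5 h. The value is the mean maximum VFT change (mamps) over 5 h.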

Data set [12] deals with Felis catus. Description: Effective refractory period (ERP) after iv administration to anesthetized, acutely infarcted cats at 0.03 mg/kg. The data set is classed as functional. Put shortly: as §2
In data set [13] the test system is Felis catus. In words: Ventricular fribrillation threshold (VFT) after iv administration to anesthetized, acutely infarcted cats at 0.03 mg/kg. The data set is classed as functional, Heart. A digest of the protocol:
as §2

Data set [14] relates to Felis catus. Description: Effective refractory period (ERP) after iv administration to anesthetized, acutely infarcted cats at 3 mg/kg. Type of data set: functional. Put shortly:
as §2

Chain of Sodium channel protein type 5 subunit alpha (cardiac sodium channel) (P15389 whole entry, the tested form may be a part): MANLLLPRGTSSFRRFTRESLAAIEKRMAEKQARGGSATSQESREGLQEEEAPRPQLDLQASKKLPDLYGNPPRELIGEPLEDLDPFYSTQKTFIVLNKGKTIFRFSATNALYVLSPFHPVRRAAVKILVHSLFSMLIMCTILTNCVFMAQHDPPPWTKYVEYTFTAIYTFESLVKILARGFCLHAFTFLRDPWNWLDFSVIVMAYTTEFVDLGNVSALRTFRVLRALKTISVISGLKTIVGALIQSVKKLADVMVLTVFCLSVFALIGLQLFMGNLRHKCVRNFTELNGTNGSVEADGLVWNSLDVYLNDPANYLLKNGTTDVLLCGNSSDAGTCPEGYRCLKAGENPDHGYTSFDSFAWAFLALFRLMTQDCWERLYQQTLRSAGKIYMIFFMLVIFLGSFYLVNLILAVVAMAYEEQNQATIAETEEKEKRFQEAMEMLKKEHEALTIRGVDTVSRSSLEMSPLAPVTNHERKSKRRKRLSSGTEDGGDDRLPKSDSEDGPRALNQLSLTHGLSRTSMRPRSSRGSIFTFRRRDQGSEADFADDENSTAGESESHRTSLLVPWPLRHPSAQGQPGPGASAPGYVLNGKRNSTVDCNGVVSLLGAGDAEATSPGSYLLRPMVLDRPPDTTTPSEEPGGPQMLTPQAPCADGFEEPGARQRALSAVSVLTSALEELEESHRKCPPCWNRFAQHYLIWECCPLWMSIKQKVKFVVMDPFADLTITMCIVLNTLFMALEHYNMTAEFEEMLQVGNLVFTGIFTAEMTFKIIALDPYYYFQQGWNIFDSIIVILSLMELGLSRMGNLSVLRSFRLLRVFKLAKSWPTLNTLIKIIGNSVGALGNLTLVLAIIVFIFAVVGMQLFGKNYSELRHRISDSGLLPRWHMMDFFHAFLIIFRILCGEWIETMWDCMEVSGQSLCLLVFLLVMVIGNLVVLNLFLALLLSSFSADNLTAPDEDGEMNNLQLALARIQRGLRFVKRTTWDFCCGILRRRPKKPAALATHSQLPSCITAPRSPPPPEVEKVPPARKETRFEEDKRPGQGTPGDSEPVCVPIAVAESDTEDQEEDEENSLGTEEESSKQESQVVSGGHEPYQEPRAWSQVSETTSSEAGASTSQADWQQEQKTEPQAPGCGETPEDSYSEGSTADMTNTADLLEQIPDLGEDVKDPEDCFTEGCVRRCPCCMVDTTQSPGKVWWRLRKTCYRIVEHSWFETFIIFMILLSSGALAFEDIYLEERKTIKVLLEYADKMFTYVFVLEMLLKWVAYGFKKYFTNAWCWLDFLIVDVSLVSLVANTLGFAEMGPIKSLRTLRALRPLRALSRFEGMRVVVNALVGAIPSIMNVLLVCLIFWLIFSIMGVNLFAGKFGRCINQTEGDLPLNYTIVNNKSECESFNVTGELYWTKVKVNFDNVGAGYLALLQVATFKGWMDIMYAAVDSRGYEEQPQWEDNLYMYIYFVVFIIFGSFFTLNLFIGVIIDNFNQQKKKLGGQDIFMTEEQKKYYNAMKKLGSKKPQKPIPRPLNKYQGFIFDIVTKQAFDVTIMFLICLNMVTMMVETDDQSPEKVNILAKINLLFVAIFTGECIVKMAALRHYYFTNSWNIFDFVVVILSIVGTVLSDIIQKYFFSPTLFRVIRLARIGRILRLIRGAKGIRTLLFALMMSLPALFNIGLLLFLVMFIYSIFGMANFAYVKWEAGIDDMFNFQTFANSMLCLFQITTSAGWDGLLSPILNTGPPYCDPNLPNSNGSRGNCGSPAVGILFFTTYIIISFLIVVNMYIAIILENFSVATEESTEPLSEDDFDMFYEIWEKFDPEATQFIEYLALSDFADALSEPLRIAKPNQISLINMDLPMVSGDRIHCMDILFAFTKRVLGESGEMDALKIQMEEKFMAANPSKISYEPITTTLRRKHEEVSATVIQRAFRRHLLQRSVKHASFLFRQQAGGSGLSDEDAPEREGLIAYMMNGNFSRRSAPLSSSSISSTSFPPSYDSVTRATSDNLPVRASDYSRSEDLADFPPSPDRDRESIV

Regarding `CCC1=NC(c2ccccc2)c2ccccc2CN1C.Cl` (centres undefined), the minimal effective dose was 10 mg/kg in the data set with Canis familiaris and 3 mg/kg in the data set with Cavia porcellus [5]. The compound further had an inhibition at 10 µM in data set [1] of 50%. Besides, the ED20 in the data set with Cavia porcellus [2] came out at 0.6 mg/kg. The compound also had an ERP with Felis catus [3] of 13 ms. This compound registered a dP/dt20 in the data set on Cavia porcellus [4] of 0.8 mg/kg. This compound showed a VFT with Felis catus [6] of 84 mA.
For the compound `CN1Cc2ccccc2C(c2ccccc2)N=C1CCc1ccccc1.Cl` (centres undefined), the minimal effective dose with Canis familiaris is 3 mg/kg; with Cavia porcellus [5] it was less than 3 mg/kg. Moreover, the ED20 in the data set on Cavia porcellus [2] amounted to 0.04 mg/kg. Moreover, the ERP in the data set with Felis catus [3] is listed as 61 ms. In addition, in the data set on Cavia porcellus [4], the dP/dt20 came out at 0.02 mg/kg. In addition, the VFT in the data set on Felis catus [6] amounted to 95 mA.
As for `CCC1=N[C@@H](c2ccccc2)c2ccccc2CN1C.Cl`, the minimal effective dose is greater than 10 mg/kg with Canis familiaris and 3 mg/kg in the data set with Cavia porcellus [5]. The inhibition at 10 µM in [1] worked out at 45%. In the data set on Cavia porcellus [2], the ED20 worked out at 7.1 mg/kg. Besides, in the data set on Cavia porcellus [4], the dP/dt20 is 0.09 mg/kg.
Consider `CN1Cc2ccccc2[C@@H](c2ccccc2)N=C1CCc1ccccc1.Cl`, for which the ERP with Felis catus [7] was 13 ms. In addition, the minimal effective dose in the data set on Canis familiaris was determined as 3 mg/kg; in the data set with Cavia porcellus [5] it was 0.1 mg/kg. The compound also showed a VFT in the data set on Felis catus [8] of 37 mA. Besides, the ED20 in the data set with Cavia porcellus [2] turned out to be 0.03 mg/kg. The compound also gave a dP/dt20 with Cavia porcellus [4] of 0.03 mg/kg.
The compound `CCOC(=O)C1(c2ccccc2)N=C(CC)N(C)Cc2ccccc21.O=C(O)/C=C/C(=O)O` (centres undefined) displayed an ERP in the data set on Felis catus [7] of 47 ms. In addition, the minimal effective dose is 3 mg/kg in the data set with Canis familiaris and less than 3 mg/kg in the data set with Cavia porcellus [5]. The compound also showed an inhibition at 10 µM in [1] of 56%. The VFT in the data set on Felis catus [8] is reported as 84 mA. In the data set with Cavia porcellus [2], this compound returned an ED20 of 0.4 mg/kg. In the data set on Cavia porcellus [4], this compound had a dP/dt20 of 0.1 mg/kg.
Compound `CCC1=NC(C)(c2ccccc2)c2ccccc2CN1C.O=C(O)/C=C/C(=O)O` (centres undefined) showed an ERP in the data set on Felis catus [7] of 78 ms. In the data set on Felis catus [9], this compound displayed a VFT of 81 mA. Besides, the minimal effective dose was 10 mg/kg in the data set with Canis familiaris and less than 3 mg/kg with Cavia porcellus [5]. This compound registered an inhibition at 10 µM in data set [1] of 60%. Besides, the ED20 in the data set on Cavia porcellus [2] was 0.7 mg/kg. This compound also returned a dP/dt20 in the data set on Cavia porcellus [4] of 1.2 mg/kg.
`CN1Cc2ccccc2C(c2ccccc2)N=C1CCc1ccc(Cl)cc1.O=C(O)/C=C/C(=O)O` (centres undefined): in the data set on Felis catus [7], the ERP was 45 ms. Also, the minimal effective dose in the data set on Canis familiaris and in the data set on Cavia porcellus [5] was 3 mg/kg in each case. The same compound returned an inhibition at 10 µM in [1] of 97%. Also, the ED20 with Cavia porcellus [2] worked out at 0.1 mg/kg. This compound displayed a dP/dt20 in the data set with Cavia porcellus [4] of 0.85 mg/kg. Also, the VFT in the data set on Felis catus [6] came to 93 mA.
With `CCC1=N[C@H](c2ccccc2)c2ccccc2CN1C.Cl`, the minimal effective dose in the data set with Canis familiaris was determined as 10 mg/kg; with Cavia porcellus [5], 3 mg/kg. This compound came in with an inhibition at 10 µM in data set [1] of 42%. The same compound came in with a VFT with Felis catus [8] of 63 mA. The ED20 in the data set with Cavia porcellus [2] was 0.3 mg/kg. The same compound showed a dP/dt20 in the data set on Cavia porcellus [4] of 0.3 mg/kg. Also, the ERP with Felis catus [10] came to 16 ms.
In the case of `CN1Cc2ccccc2[C@H](c2ccccc2)N=C1CCc1ccccc1.Cl`, the minimal effective dose worked out at 10 mg/kg in the data set on Canis familiaris and 0.1 mg/kg with Cavia porcellus [5]. In the data set with Cavia porcellus [2], this compound gave an ED20 of 0.02 mg/kg. The compound further yielded an ERP with Felis catus [3] of 21 ms. Moreover, the dP/dt20 in the data set on Cavia porcellus [4] came to 0.02 mg/kg. In addition, in the data set with Felis catus [6], the VFT amounted to 82 mA.
In the case of `CN1Cc2ccccc2C(C)(c2ccccc2)N=C1CC(O)c1ccccc1` (centres undefined), the minimal effective dose with Canis familiaris was 10 mg/kg; with Cavia porcellus [5] it was less than 3 mg/kg. In data set [1], the inhibition at 10 µM was 92%. In addition, in the data set with Cavia porcellus [2], the ED20 is 0.1 mg/kg. The dP/dt20 with Cavia porcellus [4] is 0.1 mg/kg.
Compound `CC(C)N(CCC(C(N)=O)(c1ccccc1)c1ccccn1)C(C)C` (centres undefined) [DISOPYRAMIDE] displayed an ERP with Felis catus [7] of 26 ms. For the same compound, the minimal effective dose in the data set on Canis familiaris was 40 mg/kg; in the data set on Cavia porcellus [5] it was 1 mg/kg. Moreover, in the data set on Felis catus [11], the VFT stood at 73 mA. Further, in data set [1], the inhibition at 10 µM worked out at 17%. This compound also yielded an ED20 in the data set on Cavia porcellus [2] of 0.2 mg/kg. Moreover, in the data set with Cavia porcellus [4], the dP/dt20 is 0.03 mg/kg.
`CN(CCOc1ccc(NS(C)(=O)=O)cc1)CCc1ccc(NS(C)(=O)=O)cc1` [DOFETILIDE] came in with an ERP in the data set with Felis catus [12] of 85 ms. For the same compound, in the data set with Felis catus [13], the VFT is 43 mA.
`O=C(NCC1CCCCN1)c1cc(OCC(F)(F)F)ccc1OCC(F)(F)F` (centres undefined) [FLECAINIDE] came in with an ERP with Felis catus [14] of 5 ms. In the data set on Felis catus [9], this compound came in with a VFT of 30 mA. In addition, the minimal effective dose is 10 mg/kg in the data set with Canis familiaris and 3 mg/kg in the data set with Cavia porcellus [5]. In addition, at 10 µM the inhibition in [1] was 74%. This compound also gave an ED20 with Cavia porcellus [2] of 12.8 mg/kg. In the data set on Cavia porcellus [4], this compound returned a dP/dt20 of 1.8 mg/kg.
`C=C[C@H]1CN2CC[C@H]1C[C@@H]2[C@@H](O)c1ccnc2ccc(OC)cc12` [QUINIDINE]: the minimal effective dose is 30 mg/kg with Canis familiaris and 1 mg/kg in the data set with Cavia porcellus [5]. Further, in data set [1], the inhibition at 10 µM was 68%. The same compound had an ED20 in the data set on Cavia porcellus [2] of 7.2 mg/kg. In the data set with Cavia porcellus [4], this compound returned a dP/dt20 of 2.5 mg/kg.
